Test results published in ChEMBL document CHEMBL1135248, “Synthesis and evaluation of pseudopeptide analogues of a specific CXCR4 inhibitor, T140: the insertion of an (E)-alkene dipeptide isostere into the betaII'-turn moiety” (Bioorg Med Chem Lett, 2002).
“And” between values parts separate entries of the source, which are not always exact repeats. Identical values can stand only once.

Tests used:
[1] = Selectivity index (SI) is determined as the ratio of CC50/EC50; format: functional
Outline: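 Ratio of CC50 to EC50, both taken from MTT read-outs in MT-4 cells: mock-infected cells for CC50 and HIV-1 IIIB-infected cells for EC50. Each value is the mean of at least three experiments.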

MT4 [2] = assay: Cytotoxicity based on the reduction of the viability of mock-infected MT-4 cells using the MTT method; format: functional, Homo sapiens
Outline: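 Mock-infected MT-4 cells were exposed to compound. Loss of viability was read by the MTT method, and CC50 was derived. Values are the mean of at least three experiments.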

MT4 [3] = assay: Anti-HIV activity based on the protection against HIV-induced cytopathogenicity in MT-4 cells using MTT method; format: functional, cell-based, Homo sapiens
Outline: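 MT-4 cells challenged with the X4 strain HIV-1 IIIB. Protection from virus-induced cytopathogenicity was read by the MTT method, and EC50 was derived. Values are the mean of at least three experiments.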

[4] = target: T1, C-X-C chemokine receptor type 4 (Homo sapiens, UniProt P61073); assay: (§1) Inhibitory activity based on the inhibition of [Ca2+] mobilization induced by human SDF-1alpha stimulation through CXCR4
T1 sequence (P61073 whole entry): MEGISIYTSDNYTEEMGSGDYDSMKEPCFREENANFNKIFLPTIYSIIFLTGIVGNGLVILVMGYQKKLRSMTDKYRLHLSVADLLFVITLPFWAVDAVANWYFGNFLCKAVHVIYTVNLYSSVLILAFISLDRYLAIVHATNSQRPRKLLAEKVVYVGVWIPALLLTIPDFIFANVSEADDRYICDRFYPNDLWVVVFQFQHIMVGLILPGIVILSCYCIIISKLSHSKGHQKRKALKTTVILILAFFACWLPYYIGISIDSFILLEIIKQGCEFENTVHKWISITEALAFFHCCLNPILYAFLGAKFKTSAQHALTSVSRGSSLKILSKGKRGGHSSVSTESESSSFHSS
Outline: (§2)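 CHO cells transfected with CXCR4 were loaded with Fura-2-AM for 1–2 h and then pretreated with analogue. Recombinant human SDF-1α was added 3 min later. [Ca2+]i rise was measured spectrofluorometrically by a modified Fura-2 method, and IC50 was derived from inhibition of mobilization. Values are the mean of two experiments.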

[5] = target: T1, C-X-C chemokine receptor type 4; assay: as §1; outline: as §2; remark: listed apart in the source

C[C@H]1/C=C\[C@@H](CCCCN)NC(=O)[C@H](CCCCN)NC(=O)[C@@H](CCCN=C(N)N)NC(=O)[C@H](Cc2ccc(O)cc2)NC(=O)[C@@H](NC(=O)[C@H](CSC23C[C@H]4C[C@@H](C2)C[C@@H](C3)C4)NC(=O)[C@H](CCCN=C(N)N)NC(=O)[C@@H](N)CCCN=C(N)N)CSSC[C@@H](C(=O)N[C@@H](CCCN=C(N)N)C(N)=O)NC(=O)C(CCCNC(N)=O)NC(=O)[C@@H](CCCN=C(N)N)NC(=O)[C@H](Cc2ccc(O)cc2)NC1=O (stereo partly specified)
SI [1]: 6900 and 3300

C[C@H]1/C=C\[C@@H](CCCCN)NC(=O)[C@H](CCCCN)NC(=O)[C@@H](CCCN=C(N)N)NC(=O)[C@H](Cc2ccc(O)cc2)NC(=O)[C@@H](NC(=O)[C@H](Cc2ccc3ccccc3c2)NC(=O)[C@H](CCCN=C(N)N)NC(=O)[C@@H](N)CCCN=C(N)N)CSSC[C@@H](C(=O)N[C@@H](CCCN=C(N)N)C(=O)O)NC(=O)C(CCCNC(N)=O)NC(=O)[C@@H](CCCN=C(N)N)NC(=O)[C@H](Cc2ccc(O)cc2)NC1=O (stereo partly specified)
SI [1]: > 220000 and 140000

C[C@H]1/C=C\[C@@H](CCCCN)NC(=O)[C@H](CCCCN)NC(=O)[C@@H](CCCN=C(N)N)NC(=O)[C@H](Cc2ccc(O)cc2)NC(=O)[C@@H](NC(=O)[C@H](Cc2ccc3ccccc3c2)NC(=O)[C@H](CCCN=C(N)N)NC(=O)[C@@H](N)CCCN=C(N)N)CSSC[C@@H](C(=O)N[C@@H](CCCN=C(N)N)C(N)=O)NC(=O)C(CCCNC(N)=O)NC(=O)[C@@H](CCCN=C(N)N)NC(=O)[C@H](Cc2ccc(O)cc2)NC1=O (stereo partly specified)
SI [1]: 12000 and 31000

C[C@H]1/C=C\[C@@H](CCCCN)NC(=O)[C@H](CCCCN)NC(=O)[C@H](CCCN=C(N)N)NC(=O)[C@H](Cc2ccc(O)cc2)NC(=O)[C@@H](NC(=O)[C@H](CSC23C[C@H]4C[C@@H](C2)C[C@@H](C3)C4)NC(=O)[C@H](CCCN=C(N)N)NC(=O)[C@@H](N)CCCN=C(N)N)CSSC[C@@H](C(=O)N[C@@H](CCCN=C(N)N)C(N)=O)NC(=O)[C@H](CCCNC(N)=O)NC(=O)[C@H](CCCN=C(N)N)NC(=O)[C@H](Cc2ccc(O)cc2)NC1=O [listing 1 of 2 here]
CC50 (MT4 [2]): 57000 nM | CC50 (MT4 [2]; Homo sapiens, MT4): 49000 nM

C[C@H]1/C=C\[C@@H](CCCCN)NC(=O)[C@H](CCCCN)NC(=O)[C@H](CCCN=C(N)N)NC(=O)[C@H](Cc2ccc(O)cc2)NC(=O)[C@@H](NC(=O)[C@H](CSC23C[C@H]4C[C@@H](C2)C[C@@H](C3)C4)NC(=O)[C@H](CCCN=C(N)N)NC(=O)[C@@H](N)CCCN=C(N)N)CSSC[C@@H](C(=O)N[C@@H](CCCN=C(N)N)C(N)=O)NC(=O)[C@H](CCCNC(N)=O)NC(=O)[C@H](CCCN=C(N)N)NC(=O)[C@H](Cc2ccc(O)cc2)NC1=O [listing 2 of 2 here]
EC50 (MT4 [3]; mt4): 7.1 nM and 17 nM | IC50 [4]: 170 nM

C[C@H]1/C=C\[C@@H](CCCCN)NC(=O)[C@H](CCCCN)NC(=O)[C@H](CCCN=C(N)N)NC(=O)[C@H](Cc2ccc(O)cc2)NC(=O)[C@@H](NC(=O)[C@H](Cc2c[nH]c3ccccc23)NC(=O)[C@H](CCCN=C(N)N)NC(=O)[C@@H](N)CCCN=C(N)N)CSSC[C@@H](C(=O)N[C@@H](CCCN=C(N)N)C(N)=O)NC(=O)[C@H](CCCNC(N)=O)NC(=O)[C@H](CCCN=C(N)N)NC(=O)[C@H](Cc2ccc(O)cc2)NC1=O [listing 1 of 2 here]
CC50 (MT4 [2]): 58000 nM | CC50 (MT4 [2]; Homo sapiens, MT4): 56000 nM

C[C@H]1/C=C\[C@@H](CCCCN)NC(=O)[C@H](CCCCN)NC(=O)[C@H](CCCN=C(N)N)NC(=O)[C@H](Cc2ccc(O)cc2)NC(=O)[C@@H](NC(=O)[C@H](Cc2ccc3ccccc3c2)NC(=O)[C@H](CCCN=C(N)N)NC(=O)[C@@H](N)CCCN=C(N)N)CSSC[C@@H](C(=O)N[C@@H](CCCN=C(N)N)C(=O)O)NC(=O)[C@H](CCCNC(N)=O)NC(=O)[C@H](CCCN=C(N)N)NC(=O)[C@H](Cc2ccc(O)cc2)NC1=O [listing 1 of 2 here]
EC50 (MT4 [3]; mt4): < 0.3 nM and 1.9 nM

C[C@H]1/C=C\[C@@H](CCCCN)NC(=O)[C@H](CCCCN)NC(=O)[C@H](CCCN=C(N)N)NC(=O)[C@H](Cc2ccc(O)cc2)NC(=O)[C@@H](NC(=O)[C@H](Cc2ccc3ccccc3c2)NC(=O)[C@H](CCCN=C(N)N)NC(=O)[C@@H](N)CCCN=C(N)N)CSSC[C@@H](C(=O)N[C@@H](CCCN=C(N)N)C(=O)O)NC(=O)[C@H](CCCNC(N)=O)NC(=O)[C@H](CCCN=C(N)N)NC(=O)[C@H](Cc2ccc(O)cc2)NC1=O [listing 2 of 2 here]
CC50 (MT4 [2]): 67000 nM and 270000 nM

C[C@H]1/C=C\[C@@H](CCCCN)NC(=O)[C@H](CCCCN)NC(=O)[C@H](CCCN=C(N)N)NC(=O)[C@H](Cc2ccc(O)cc2)NC(=O)[C@@H](NC(=O)[C@H](CSCc2ccccc2)NC(=O)[C@H](CCCN=C(N)N)NC(=O)[C@@H](N)CCCN=C(N)N)CSSC[C@@H](C(=O)N[C@@H](CCCN=C(N)N)C(N)=O)NC(=O)[C@H](CCCNC(N)=O)NC(=O)[C@H](CCCN=C(N)N)NC(=O)[C@H](Cc2ccc(O)cc2)NC1=O [listing 1 of 2 here]
EC50 (MT4 [3]; Homo sapiens, MT4): 67 nM | EC50 (MT4 [3]; mt4): 45 nM | IC50 [4]: 36 nM

Nc1ccn([C@H]2CC[C@@H](CO)O2)c(=O)n1 [ZALCITABINE]
EC50 (MT4 [3]; Homo sapiens, MT4): 33 nM | SI [1]: 1500 | CC50 (MT4 [2]; Homo sapiens, MT4): 48000 nM

C[C@H]1/C=C\[C@@H](CCCCN)NC(=O)[C@H](CCCCN)NC(=O)[C@H](CCCN=C(N)N)NC(=O)[C@H](Cc2ccc(O)cc2)NC(=O)[C@@H](NC(=O)[C@H](CSCc2ccccc2)NC(=O)[C@H](CCCN=C(N)N)NC(=O)[C@@H](N)CCCN=C(N)N)CSSC[C@@H](C(=O)N[C@@H](CCCN=C(N)N)C(N)=O)NC(=O)[C@H](CCCNC(N)=O)NC(=O)[C@H](CCCN=C(N)N)NC(=O)[C@H](Cc2ccc(O)cc2)NC1=O [listing 2 of 2 here]
CC50 (MT4 [2]): 59000 nM | CC50 (MT4 [2]; Homo sapiens, MT4): 54000 nM

C[C@H]1/C=C\[C@@H](CCCCN)NC(=O)[C@H](CCCCN)NC(=O)[C@H](CCCNC(=N)N)NC(=O)[C@H](Cc2ccc(O)cc2)NC(=O)[C@@H](NC(=O)[C@H](Cc2ccc3ccccc3c2)NC(=O)[C@H](CCCNC(=N)N)NC(=O)[C@@H](N)CCCN=C(N)N)CSSC[C@@H](C(=O)N[C@@H](CCCNC(=N)N)C(=O)O)NC(=O)[C@H](CCCNC(N)=O)NC(=O)[C@H](CCCNC(=N)N)NC(=O)[C@H](Cc2ccc(O)cc2)NC1=O
IC50 [5]: 6.9 nM | IC50 [4]: 7.3 nM

C[C@H]1/C=C\[C@@H](CCCCN)NC(=O)[C@H](CCCCN)NC(=O)[C@H](CCCN=C(N)N)NC(=O)[C@H](Cc2ccc(O)cc2)NC(=O)[C@@H](NC(=O)[C@H](Cc2ccc3ccccc3c2)NC(=O)[C@H](CCCN=C(N)N)NC(=O)[C@@H](N)CCCN=C(N)N)CSSC[C@@H](C(=O)N[C@@H](CCCN=C(N)N)C(N)=O)NC(=O)[C@H](CCCNC(N)=O)NC(=O)[C@H](CCCN=C(N)N)NC(=O)[C@H](Cc2ccc(O)cc2)NC1=O [listing 1 of 2 here]
CC50 (MT4 [2]): 58000 nM | CC50 (MT4 [2]; Homo sapiens, MT4): 57000 nM

C[C@H]1/C=C\[C@@H](CCCCN)NC(=O)[C@H](CCCCN)NC(=O)[C@@H](CCCN=C(N)N)NC(=O)[C@H](Cc2ccc(O)cc2)NC(=O)[C@@H](NC(=O)[C@H](Cc2c[nH]c3ccccc23)NC(=O)[C@H](CCCN=C(N)N)NC(=O)[C@@H](N)CCCN=C(N)N)CSSC[C@@H](C(=O)N[C@@H](CCCN=C(N)N)C(N)=O)NC(=O)C(CCCNC(N)=O)NC(=O)[C@@H](CCCN=C(N)N)NC(=O)[C@H](Cc2ccc(O)cc2)NC1=O (stereo partly specified)
SI [1]: 15000 and 20000

C[C@H]1/C=C\[C@@H](CCCCN)NC(=O)[C@H](CCCCN)NC(=O)[C@H](CCCN=C(N)N)NC(=O)[C@H](Cc2ccc(O)cc2)NC(=O)[C@@H](NC(=O)[C@H](Cc2ccc3ccccc3c2)NC(=O)[C@H](CCCN=C(N)N)NC(=O)[C@@H](N)CCCN=C(N)N)CSSC[C@@H](C(=O)N[C@@H](CCCN=C(N)N)C(N)=O)NC(=O)[C@H](CCCNC(N)=O)NC(=O)[C@H](CCCN=C(N)N)NC(=O)[C@H](Cc2ccc(O)cc2)NC1=O [listing 2 of 2 here]
EC50 (MT4 [3]; mt4): 4.7 nM and 1.9 nM | IC50 [5]: 5 nM | IC50 [4]: 10 nM

C[C@H]1/C=C\[C@@H](CCCCN)NC(=O)[C@H](CCCCN)NC(=O)[C@H](CCCN=C(N)N)NC(=O)[C@H](Cc2ccc(O)cc2)NC(=O)[C@@H](NC(=O)[C@H](Cc2c[nH]c3ccccc23)NC(=O)[C@H](CCCN=C(N)N)NC(=O)[C@@H](N)CCCN=C(N)N)CSSC[C@@H](C(=O)N[C@@H](CCCN=C(N)N)C(=O)O)NC(=O)[C@H](CCCNC(N)=O)NC(=O)[C@H](CCCN=C(N)N)NC(=O)[C@H](Cc2ccc(O)cc2)NC1=O
CC50 (MT4 [2]; Homo sapiens, MT4): 100000 nM

C[C@H]1/C=C\[C@@H](CCCCN)NC(=O)[C@H](CCCCN)NC(=O)[C@H](CCCN=C(N)N)NC(=O)[C@H](Cc2ccc(O)cc2)NC(=O)[C@@H](NC(=O)[C@H](Cc2c[nH]c3ccccc23)NC(=O)[C@H](CCCN=C(N)N)NC(=O)[C@@H](N)CCCN=C(N)N)CSSC[C@@H](C(=O)N[C@@H](CCCN=C(N)N)C(N)=O)NC(=O)[C@H](CCCNC(N)=O)NC(=O)[C@H](CCCN=C(N)N)NC(=O)[C@H](Cc2ccc(O)cc2)NC1=O [listing 2 of 2 here]
EC50 (MT4 [3]; Homo sapiens, MT4): 3.7 nM | EC50 (MT4 [3]; mt4): 2.9 nM | IC50 [5]: 5 nM

C[C@H]1/C=C\[C@@H](CCCCN)NC(=O)[C@H](CCCCN)NC(=O)[C@@H](CCCN=C(N)N)NC(=O)[C@H](Cc2ccc(O)cc2)NC(=O)[C@@H](NC(=O)[C@H](Cc2c[nH]c3ccccc23)NC(=O)[C@H](CCCN=C(N)N)NC(=O)[C@@H](N)CCCN=C(N)N)CSSC[C@@H](C(=O)N[C@@H](CCCN=C(N)N)C(=O)O)NC(=O)C(CCCNC(N)=O)NC(=O)[C@@H](CCCN=C(N)N)NC(=O)[C@H](Cc2ccc(O)cc2)NC1=O (stereo partly specified)
SI [1]: > 78000

C[C@H]1/C=C\[C@@H](CCCCN)NC(=O)[C@H](CCCCN)NC(=O)[C@@H](CCCN=C(N)N)NC(=O)[C@H](Cc2ccc(O)cc2)NC(=O)[C@@H](NC(=O)[C@H](CSCc2ccccc2)NC(=O)[C@H](CCCN=C(N)N)NC(=O)[C@@H](N)CCCN=C(N)N)CSSC[C@@H](C(=O)N[C@@H](CCCN=C(N)N)C(N)=O)NC(=O)C(CCCNC(N)=O)NC(=O)[C@@H](CCCN=C(N)N)NC(=O)[C@H](Cc2ccc(O)cc2)NC1=O (stereo partly specified)
SI [1]: 810 and 1300

Cc1cn([C@H]2C[C@H](N=[N+]=[N-])[C@@H](CO)O2)c(=O)[nH]c1=O [ZIDOVUDINE]
EC50 (MT4 [3]; Homo sapiens, MT4): 0.3 nM | SI [1]: 35000 | CC50 (MT4 [2]; Homo sapiens, MT4): 12000 nM
